Calls of active or inactive are those of the source. No cut-off for these calls is given here.
What was measured:
[1] = target: T1, Glutamate NMDA receptor; GRIN1/GRIN2A (Homo sapiens, UniProt Q05586+Q12879); assay: Positive allosteric modulation of recombinant human GluN1/GluN2A receptor stably expressed in HEK293 cells assessed as increase in glycine/L-glutamate-induced channel current at -70 mV holding potential by IonWork […] method; assay type: cell-based
Procedure, shortened: (§1)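 Stable HEK293 lines expressing GluN1/GluN2A or GluN1/GluN2B, measured by automated whole-cell patch clamp (Ionworks Barracuda). Cells were held at -70 mV and stepped to -45 mV during agonist application (EC20 L-glutamate plus 50 µM glycine). The test article was first pre-applied alone for 5 min, then co-applied with agonist to record potentiation. Concentration-response percent potentiation gave EC50 and Emax.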

[2] = target: T1, Glutamate NMDA receptor; GRIN1/GRIN2A; assay: Positive allosteric modulation of recombinant human GluN1/GluN2A receptor stably expressed in HEK293 cells assessed as increase in glycine/L-glutamate-induced channel current at -70 mV holding potential by IonWork […] method relative to control; assay type: cell-based; procedure, shortened: as §1
[3] = target: T2, Glutamate NMDA receptor; GRIN1/GRIN2B (Homo sapiens, UniProt Q05586+Q13224); assay: Positive allosteric modulation of recombinant human GluN1/GluN2B receptor stably expressed in HEK293 cells assessed as increase in glycine/L-glutamate-induced channel current at -70 mV holding potential by IonWork […] method; assay type: cell-based; procedure, shortened: as §1
[4] = Stability in human liver microsomes; assay type: ADME, Microsome; details: read-out: Stability
[5] = Stability in rat liver microsomes; assay type: ADME, Microsome; details: read-out: Stability
[6] = Clearance in iv dosed rat; assay type: ADME, organism-based; details: in vivo
[7] = Volume of distribution at steady state in rat; assay type: ADME; details: in vivo, read-out: Vdss
[8] = Oral bioavailability in rat; assay type: ADME, organism-based; details: in vivo
[9] = Ratio of drug level in Sprague-Dawley rat brain to plasma at 2.5 mg/kg, iv measured after 1 hr; assay type: ADME, organism-based; details: brain and plasma, read-out: BPR
Hippocampus = assay: Induction of synaptic plasticity in postnatal 120 to 150 day rat brain hippocampal slice assessed as stimulation of theta burst stimulaiton-induced field potential potentiation at 1 uM treated 20 mins prior to theta burst stimulation and measured after 60 mins by electrophysiological method; assay type: functional, tissue-based
Rattus norvegicus [10] = assay: Improvement in social recognition in 20 to 21 months old Wistar Han rat model of aged-induced memory deficit assessed as reduction in time spent with familiar juvenile at 1 mg/kg, ip administered 4 hrs prior to training trial and measured after 30 mins; assay type: functional, organism-based
Rattus norvegicus [11] = assay: Improvement in social recognition in 20 to 21 months old Wistar Han rat model of aged-induced memory deficit assessed as reduction in time spent with familiar juvenile at 10 mg/kg, ip administered 4 hrs prior to training trial and measured after 30 mins; assay type: functional, organism-based
Rattus norvegicus [12] = assay: Improvement in social recognition in 20 to 21 months old Wistar Han rat model of aged-induced memory deficit assessed as reduction in time spent with familiar juvenile at 3 mg/kg, ip administered 4 hrs prior to training trial and measured after 30 mins; assay type: functional, organism-based
[13] = Drug uptake in 20 to 21 months old Wistar Han rat model of aged-induced memory deficit brain at 1 mg/kg, ip measured after 4 hrs; assay type: ADME, organism-based; details: read-out: Drug uptake
[14] = Drug uptake in 20 to 21 months old Wistar Han rat model of aged-induced memory deficit brain at 3 mg/kg, ip measured after 4 hrs; assay type: ADME, organism-based; details: read-out: Drug uptake
[15] = Drug uptake in 20 to 21 months old Wistar Han rat model of aged-induced memory deficit brain at 10 mg/kg, ip measured after 4 hrs; assay type: ADME, organism-based; details: read-out: Drug uptake
[16] = target: T2, Glutamate NMDA receptor; GRIN1/GRIN2B; assay: Positive allosteric modulation of recombinant human GluN1/GluN2B receptor stably expressed in HEK293 cells assessed as increase in glycine/L-glutamate-induced channel current at -70 mV holding potential by IonWork whole cell patch clamp method relative to control
[17] = target: T1, Glutamate NMDA receptor; GRIN1/GRIN2A; assay: Positive allosteric modulation of recombinant human GluN1/GluN2A receptor expressed in Xenopus laevis oocytes assessed as increase in glycine/L-glutamate-induced channel current at -80 mV holding potential by two-electrode voltage clamp method; assay type: cell-based
[18] = target: T1, Glutamate NMDA receptor; GRIN1/GRIN2A; assay: Positive allosteric modulation of recombinant human GluN1/GluN2A receptor expressed in Xenopus laevis oocytes assessed as increase in glycine/L-glutamate-induced channel current at -80 mV holding potential by two-electrode voltage clamp method relative to control; assay type: cell-based
[19] = Positive allosteric modulation of recombinant dog GluN1/GluN2A receptor expressed in Xenopus laevis oocytes assessed as increase in glycine/L-glutamate-induced channel current at -80 mV holding potential by two-electrode voltage clamp method; assay type: cell-based; details: Canis lupus familiaris
Canis lupus familiaris = species: Canis lupus familiaris; assay: Positive allosteric modulation of recombinant dog GluN1/GluN2A receptor expressed in Xenopus laevis oocytes assessed as increase in glycine/L-glutamate-induced channel current at -80 mV holding potential by two-electrode voltage clamp method relative to control; assay type: cell-based
[20] = target: Glutamate NMDA receptor; Grin1/Grin2a (Rattus norvegicus, UniProt P35439+Q00959); assay: Positive allosteric modulation of recombinant rat GluN1/GluN2A receptor expressed in Xenopus laevis oocytes assessed as increase in glycine/L-glutamate-induced channel current at -80 mV holding potential by two-electrode voltage clamp method; assay type: cell-based
[21] = target: Glutamate NMDA receptor; Grin1/Grin2a (Rattus norvegicus) (UniProt P35439+Q00959); assay: Positive allosteric modulation of recombinant rat GluN1/GluN2A receptor expressed in Xenopus laevis oocytes assessed as increase in glycine/L-glutamate-induced channel current at -80 mV holding potential by two-electrode voltage clamp method relative to control; assay type: cell-based
[22] = Half life in rat; assay type: ADME; details: in vivo

C[C@H](CCC(C)(C)O)[C@H]1CC[C@H]2[C@@H]3CC=C4C[C@@](C)(O)CC[C@]4(C)[C@H]3CC[C@]12C
EC50 [1]: 480 nM
Emax [2]: 220%
EC50 [3]: 38 nM
microsomal CLint [4]: 13 µL/min/mg
microsomal CLint [5]: 35 µL/min/mg
clearance [6]: 18.3 mL/min/kg
Vd [7]: 0.65 L/kg
bioavailability [8]: 28%
Kp at 1 h [9]: 0.6
Activity (Hippocampus): Active
Activity (Rattus norvegicus [10]): Active
Activity (Rattus norvegicus [11]): Active
Activity (Rattus norvegicus [12]): inactive
concentration at 4 h [13]: 400 nM
concentration at 4 h [14]: 900 nM
concentration at 4 h [15]: 3700 nM
Emax [16]: 92%

CC(C)[C@@H](O)CC[C@@H](C)[C@H]1CC[C@H]2[C@@H]3CC=C4C[C@@H](O)CC[C@]4(C)[C@H]3CC[C@]12C
EC50 [1]: 150 nM
Emax [2]: 210%
EC50 [3]: 530 nM
EC50 [17]: 300 nM
Emax [18]: 73%
EC50 [19]: 650 nM
Emax (Canis lupus familiaris): 130%
EC50 [20]: 650 nM
Emax [21]: 180%
microsomal CLint [4]: 10 µL/min/mg
microsomal CLint [5]: 52 µL/min/mg
clearance [6]: 98.3 mL/min/kg
Vd [7]: 2.5 L/kg
half-life [22]: 32.4 min
bioavailability [8]: 9%
Emax [16]: 150%

Source: ChEMBL document CHEMBL4406822, “Neuroactive Steroid N-Methyl-d-aspartate Receptor Positive Allosteric Modulators: Synthesis, SAR, and Pharmacological Activity” (J Med Chem, 2019)
